Only a selection was taken, and hits are over-represented in it overall.
T cruzi growth-1: T. cruzi intracellular proliferation inhibitors, primary screen, cell-based, beta-gal Tulahuen parasites, NIH3T3 host, luminescence | T. cruzi beta-gal in NIH3T3, GalScreen luminescence, 90 h | inhibition, % at 8.34 µM | 77,000 compounds, 5.9% hits;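 active means mean inhibition above about 93%, with at least 55% of replicates each passing it, limit read from the data, passing the limit was not always enough; inconclusive means only one of those two conditions holds; inactive means neither condition holds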
KDM4C inh: inhibitors of GASC-1 (KDM4C) histone demethylase, primary screen, biochemical, single concentration HTS. inhibition, % at 12.5 µM. GST-KDM4C 2-372, H3K9me3 peptide, LANCE TR-FRET. 96,000 compounds, 0.15% hits. Lysine-specific demethylase 4C (Homo sapiens), Q9H3R0;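 active means mean replicate inhibition above about 25%, with at least 55% of replicates also reaching it, limit read from the data, passing the limit was not always enough; inconclusive means only one of those two conditions met; inactive means neither condition met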
Target sequence (Q9H3R0 2-372 limits assumed): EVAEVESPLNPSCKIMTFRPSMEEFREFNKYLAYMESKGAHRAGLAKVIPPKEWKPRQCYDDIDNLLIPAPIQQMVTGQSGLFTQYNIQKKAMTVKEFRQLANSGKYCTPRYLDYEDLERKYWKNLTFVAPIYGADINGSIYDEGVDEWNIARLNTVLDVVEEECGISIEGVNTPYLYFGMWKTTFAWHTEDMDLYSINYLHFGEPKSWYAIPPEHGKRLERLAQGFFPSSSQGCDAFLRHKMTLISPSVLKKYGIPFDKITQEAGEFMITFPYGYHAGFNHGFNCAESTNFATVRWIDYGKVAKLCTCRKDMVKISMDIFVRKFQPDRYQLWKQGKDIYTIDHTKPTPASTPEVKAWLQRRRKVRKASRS
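Material: GST-tagged GASC-1 (JMJD2C) catalytic fragment, aa 2-372. Input: enzyme final amount 10 nM. Medium: HEPES buffer, pH 7.5, plus ascorbate. Reagent: H3K9me3 peptide substrate, Fe(II), 2-oxoglutarate. Doses: single dose. Times: reaction 30 min RT, detection step 1 h RT. Measured by: LANCE TR-FRET. Evaluation: Fall in 671/618 emission ratio as inhibition.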
IDH1 mut inh: inhibitors of IDH1 R132H reductase, primary screen, biochemical, plate reader, single point; Isocitrate dehydrogenase [NADP] cytoplasmic (Homo sapiens), O75874; diaphorase/resazurin fluorescence, 60 min; inhibition, % at 10 µM; 70,000 compounds, 0.18% hits; AID 624101, 2012; in the data active means inhibition above about 34%; inconclusive means no clear call, values can overlap the other calls; inactive means below about 11%
T cruzi growth-2: T. cruzi intracellular proliferation inhibitors, confirmation, cell-based, NIH3T3 host, beta-gal parasite, luminescence, cherry-pick. shares compounds with T cruzi growth-1. T. cruzi beta-gal in NIH3T3, GalScreen luminescence, 90 h. inhibition, % at 8.35 µM. 5,600 compounds, 72% hits;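 active means mean replicate inhibition above about 95% and at least 55% of replicates individually reaching it, limit read from the data; inconclusive means only one of the two criteria is met; inactive means neither criterion is met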
T cruzi growth-3: inhibitors of intracellular T. cruzi replication, confirmation, NIH3T3 host cells, beta-gal parasites, cherry-pick, set 2 | shares compounds with T cruzi growth-1 | T. cruzi beta-gal in NIH3T3, GalScreen luminescence, 90 h | inhibition, % at 2.09 µM | 5,600 compounds, 21% hits | AID 651740, 2012;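 active means mean inhibition above about 95%, with at least 55% of replicates also reaching it, limit read from the data; inconclusive means meets just one of the two conditions; inactive means meets neither condition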
NIH3T3 tox: cytotoxicity in mouse NIH/3T3 fibroblasts, confirmation, cytotoxicity control for T. cruzi proliferation inhibitor project, cell-based, cherry-pick, single point; 5,600 compounds, 14% hits; shares compounds with T cruzi growth-1; cytotoxicity (signal decrease), % at 8.35 µM; AID 651742, 2012; NIH/3T3 viability, CellTiter-Glo ATP luminescence, 90 h;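 active means mean signal decrease across replicates above about 35% based on untreated-well scatter, with enough replicates individually passing, limit read from the data; inconclusive means no rule stated though some were filed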
3T3 cytotox 2: NIH/3T3 fibroblast cytotoxicity, confirmation, cytotoxicity control, cell-based, cherry-pick, single point, set 2. shares compounds with T cruzi growth-1. NIH/3T3 viability, CellTiter-Glo ATP luminescence, 90 h. inhibition, % at 24.9 µM. 5,600 compounds, 56% hits. AID 651744, 2012;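 active means mean loss of cell viability signal at or above a set limit, and enough replicates individually reaching it; inconclusive means meets only the mean limit or only the replicate share; inactive means meets neither condition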
A number is an active result; – = inactive; ? = inconclusive; · = not tested or not shown.

SMILES	T cruzi growth-1	KDM4C inh	IDH1 mut inh	T cruzi growth-2	T cruzi growth-3	NIH3T3 tox	3T3 cytotox 2
N#Cc1ccc(-c2ccc([C@H]3[C@@H](CO)N4CCCCN(S(=O)(=O)c5ccccc5)C[C@H]34)cc2)cc1	116.5	–	·	113.1	–	–	71.3
COc1ccccc1CNC(=O)C[C@H]1C[C@H]2c3cc(NC(=O)Nc4ccc(C(F)(F)F)cc4)ccc3O[C@H]2[C@@H](CO)O1	122.9	–	–	105.3	–	–	–
COc1ccc(C[C@H](N)C(=O)N[C@@H]2[C@@H](CO)OC(n3cnc4c(N(C)C)ncnc43)[C@@H]2O)cc1 (some centres not stated)	·	·	–	·	·	·	·
C[C@@H]1CN([C@H](C)CO)C(=O)c2cc(NC(=O)Nc3ccc(C(F)(F)F)cc3)ccc2O[C@@H](C)CCCCO[C@H]1CN(C)C(=O)c1ccccc1	?	–	·	103	113	–	–
C[C@H]1CN([C@@H](C)CO)S(=O)(=O)c2ccc(C#CC3CCCCC3)cc2O[C@H]1CN(C)Cc1cccnc1	–	–	·	·	·	·	·
COC(=O)c1sc(NC(=O)COc2ccc(C(C)C)cc2)c(C#N)c1C	·	·	–	·	·	·	·
O=C(CSc1nnc(-c2cccc([N+](=O)[O-])c2)n1-c1ccccc1)Nc1ccc(F)cc1	·	·	–	·	·	·	·
Cc1ccc(NC(=O)CNS(=O)(=O)c2ccccc2)cc1Cl	·	·	–	·	·	·	·
C[C@H]1CN([C@@H](C)CO)C(=O)c2cc(NC(=O)C3CCCCC3)ccc2O[C@@H]1CN(C)Cc1ccc(-c2ccccc2)cc1	104.3	–	·	109.0	–	–	–
Cc1cc(C)cc(OCC(=O)Nc2cc(-c3nc4ccccc4s3)ccc2C)c1	·	·	–	·	·	·	·
COc1cc(NC(=O)CSc2nnc(-c3ccncc3)n2-c2ccc(C)cc2)cc(OC)c1	·	·	–	·	·	·	·
CC(=O)N1CCCCN2[C@H](CO)[C@@H](c3ccc(-c4ccc(C)cc4)cc3)[C@@H]2C1	102	–	·	–	–	41	28
C/C=C/c1ccc2c(c1)O[C@@H](CN(C)Cc1ccc(F)cc1)[C@@H](C)CN([C@H](C)CO)S2(=O)=O	–	–	–	·	·	·	·
COc1cccc(-c2ccc3c(c2)O[C@H](CN(C)C(=O)C2CC2)[C@@H](C)CN([C@H](C)CO)S3(=O)=O)c1	–	–	·	·	·	·	·
COc1cccc(C#Cc2ccc3c(c2)O[C@H](CN(C)C(C)=O)[C@@H](C)CN([C@H](C)CO)S3(=O)=O)c1	?	–	–	105	–	–	35
C[C@H](CO)N1C[C@H](C)[C@H](CN(C)C(=O)c2cccc(F)c2)Oc2cc(-c3cccc(F)c3)ccc2S1(=O)=O	–	–	–	·	·	·	·
Cc1ccc(NC(=O)CSc2n[nH]c(CC(C)C)n2)cc1	·	·	–	·	·	·	·
COC(=O)CNC(=O)c1ccc(S(=O)(=O)N2CCOCC2)cc1	·	·	–	·	·	·	·
COc1ccc(-c2nn(-c3ccccc3)cc2C2NC(=O)NC(C)=C2C(=O)OCc2ccccc2)cc1 (configuration not stated)	·	·	–	·	·	·	·
C[C@@H]1CN([C@@H](C)CO)S(=O)(=O)c2ccc(C#Cc3ccccn3)cc2O[C@H]1CN(C)Cc1ccc(F)cc1	128.3	–	–	96.8	?	50.4	39.1
N#C[C@H]1[C@@H](c2ccc(-c3cccc(F)c3)cc2)[C@H](CO)N1C(=O)NC1CCCC1	–	–	·	·	·	·	·
COc1ccc(-c2ccc3c(c2)O[C@@H](CN(C)C(=O)c2ccccc2F)[C@@H](C)CN([C@H](C)CO)S3(=O)=O)cc1	–	–	–	·	·	·	·
C[C@H]1CN([C@@H](C)CO)C(=O)CCCn2cc(nn2)CO[C@@H]1CN(C)Cc1ccc(Cl)c(Cl)c1	–	–	–	·	·	·	·
CN(C)Cc1cn(CC[C@H]2CC[C@@H](N)[C@H](CO)O2)nn1	–	?	–	·	·	·	·
COc1cc(NC(=O)CN(C)S(=O)(=O)c2ccc(C)cc2)c(OC)cc1Cl	·	·	–	·	·	·	·
SMILES	T cruzi growth-1	KDM4C inh	IDH1 mut inh	T cruzi growth-2	T cruzi growth-3	NIH3T3 tox	3T3 cytotox 2
COc1cccc(-c2ccc3c(c2)O[C@@H](CN(C)C(=O)C2CC2)[C@@H](C)CN([C@H](C)CO)S3(=O)=O)c1	105	–	·	–	–	–	63
O=C(Nc1ccccc1F)N1CCCCN2[C@@H](CO)[C@@H](c3ccc(/C=C/c4ccccc4)cc3)[C@@H]2C1	–	–	·	·	·	·	·
COc1ccc(C(=O)Nc2ccccc2C(=O)OCc2cccc([N+](=O)[O-])c2)cc1	·	·	–	·	·	·	·
N#Cc1ccc(-c2ccc([C@@H]3[C@H](CO)N4CCCCN(S(=O)(=O)c5ccccc5)C[C@@H]34)cc2)cc1	?	–	·	–	–	–	43.9
COc1ccc(C(NC(=O)c2ccccc2)c2ccc3cccnc3c2O)c(OC)c1 (configuration not stated)	·	·	–	·	·	·	·
C/C=C/c1ccc2c(c1)O[C@@H](CN(C)Cc1ccccc1F)[C@@H](C)CN([C@@H](C)CO)S2(=O)=O	–	–	–	·	·	·	·
COC(=O)CNc1c(F)c(F)nc(F)c1F	·	·	–	·	·	·	·
Cc1ccc(Nc2nc(N)nc(COc3cccc4cccnc34)n2)cc1	·	·	–	·	·	·	·
COc1ccc(-c2ccc3n(c2=O)C[C@H]2[C@H](CO)[C@@H](C(=O)N(C)C)N(CC4CC4)[C@@H]32)cc1	103	–	·	–	–	–	–
Fc1ccc(-c2ccc(C3[C@@H]4CN(Cc5cccc(F)c5)C[C@H]3N4)cc2)cc1 (some centres not stated)	·	–	·	·	·	·	·
COc1cc(Cl)c(C)cc1NC(=O)CSC1=C(C#N)C(c2ccccc2F)CC(=O)N1 (configuration not stated)	·	·	–	·	·	·	·
Cc1ccc(S(=O)(=O)Nc2ccc3c(c2)C(=O)N([C@@H](C)CO)C[C@@H](C)[C@@H](CN(C)C(=O)Nc2ccc(C(F)(F)F)cc2)OCCCC[C@H](C)O3)cc1	–	–	·	·	·	·	·
CN1C[C@@H](O)COC[C@@H]2O[C@H](CC(=O)N3CCN(c4ccccc4)CC3)CC[C@H]21	109.1	–	·	–	–	–	–
CCS(=O)(=O)N1CCCCN2[C@@H](CO)[C@H](c3ccc(-c4ccccc4F)cc3)[C@@H]2C1	?	–	·	104	–	–	42
